Assays:
[1] = target: Phosphatidylinositol 4-kinase beta (Homo sapiens, UniProt Q9UBF8); test: Inhibition of PIK4CB in human HeLa cells lysate pre incubated for 15 mins followed by ATP acyl phosphate probe addition and measured after 10 mins by LC-MS/MS analysis; format: subcellular
[2] = Inhibition of SRPK1/2 in human HeLa cells lysate pre incubated for 15 mins followed by ADP acyl phosphate probe addition and measured after 10 mins by LC-MS/MS analysis; format: subcellular
[3] = target: Tyrosine-protein kinase receptor UFO (Homo sapiens) (UniProt P30530); test: Inhibition of AXL in human HeLa cells lysate at 10 uM pre incubated for 15 mins followed by ADP acyl phosphate probe addition and measured after 10 mins by LC-MS/MS analysis relative to control; format: subcellular; conditions: time 25.0 min
In short: (§1)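 KiNativ-type profiling in HeLa lysate (5 mg/mL total protein). Lysate preincubated 15 min with inhibitor at 50, 10, 2, 0.8 or 0 μM, then ATP or ADP acylphosphate probe added (5 μM final) for 10 min. Reaction stopped with urea and analysed by targeted MS, using up to four fragment ions per kinase peptide-probe conjugate. % inhibition calculated against untreated lysate. Duplicate reactions.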

[4] = target: Tyrosine-protein kinase Fyn (Homo sapiens, UniProt P06241); test: Inhibition of FYN in human HeLa cells lysate at 10 uM pre incubated for 15 mins followed by ADP acyl phosphate probe addition and measured after 10 mins by LC-MS/MS analysis relative to control; format: subcellular; conditions: time 25.0 min
[5] = target: T1, Phosphorylase b kinase gamma catalytic chain, liver/testis isoform (Homo sapiens) (UniProt P15735); test: Inhibition of PHKG2 in human HeLa cells lysate at 2 uM pre incubated for 15 mins followed by ADP acyl phosphate probe addition and measured after 10 mins by LC-MS/MS analysis relative to control; format: subcellular; conditions: time 25.0 min
T1 sequence (whole entry): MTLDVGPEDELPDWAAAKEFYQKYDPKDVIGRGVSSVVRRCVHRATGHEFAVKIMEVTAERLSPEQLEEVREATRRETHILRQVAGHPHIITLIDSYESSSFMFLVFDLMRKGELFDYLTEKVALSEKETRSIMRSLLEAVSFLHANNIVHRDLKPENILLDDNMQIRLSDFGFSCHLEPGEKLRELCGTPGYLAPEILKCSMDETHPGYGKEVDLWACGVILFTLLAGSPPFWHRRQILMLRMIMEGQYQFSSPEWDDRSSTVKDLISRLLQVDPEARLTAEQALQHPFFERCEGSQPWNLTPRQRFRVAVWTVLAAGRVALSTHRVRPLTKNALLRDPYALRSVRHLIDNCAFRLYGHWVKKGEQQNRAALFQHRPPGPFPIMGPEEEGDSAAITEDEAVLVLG

[6] = target: Phosphatidylinositol 3-kinase catalytic subunit type 3 (Homo sapiens, UniProt Q8NEB9); test: Inhibition of PIK3C3 in human HeLa cells lysate at 50 uM pre incubated for 15 mins followed by ATP acyl phosphate probe addition and measured after 10 mins by LC-MS/MS analysis relative to control; format: subcellular; conditions: time 25.0 min
[7] = target: Calcium/calmodulin-dependent protein kinase type II subunit gamma (Homo sapiens, UniProt Q13555); test: Inhibition of CAMK2g in human HeLa cells lysate at 50 uM pre incubated for 15 mins followed by ATP acyl phosphate probe addition and measured after 10 mins by LC-MS/MS analysis relative to control; format: subcellular; conditions: time 25.0 min; in short: as §1
[8] = target: T2, Aurora kinase A (Homo sapiens) (UniProt O14965); test: Inhibition of AurA in human HeLa cells lysate at 50 uM pre incubated for 15 mins followed by ATP acyl phosphate probe addition and measured after 10 mins by LC-MS/MS analysis relative to control; format: subcellular; conditions: time 25.0 min; in short: as §1
T2 sequence (whole entry): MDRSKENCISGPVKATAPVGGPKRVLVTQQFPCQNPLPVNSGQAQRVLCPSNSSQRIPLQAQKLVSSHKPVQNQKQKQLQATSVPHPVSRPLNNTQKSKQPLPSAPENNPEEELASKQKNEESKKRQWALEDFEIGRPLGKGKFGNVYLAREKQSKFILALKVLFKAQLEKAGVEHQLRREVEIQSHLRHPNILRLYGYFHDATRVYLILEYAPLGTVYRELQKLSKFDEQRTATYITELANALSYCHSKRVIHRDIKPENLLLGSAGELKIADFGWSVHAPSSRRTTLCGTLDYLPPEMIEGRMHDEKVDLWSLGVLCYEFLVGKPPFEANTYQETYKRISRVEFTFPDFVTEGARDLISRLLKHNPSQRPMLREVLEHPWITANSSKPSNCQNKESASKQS

[9] = target: Phosphatidylinositol 5-phosphate 4-kinase type-2 beta (Homo sapiens) (UniProt P78356); test: Inhibition of PIP5K2B in human HeLa cells lysate at 50 uM pre incubated for 15 mins followed by ATP acyl phosphate probe addition and measured after 10 mins by LC-MS/MS analysis relative to control; format: subcellular; conditions: time 25.0 min
[10] = Inhibition of HGK/MINK/TNIK in human HeLa cells lysate at 10 uM pre incubated for 15 mins followed by ATP acyl phosphate probe addition and measured after 10 mins by LC-MS/MS analysis relative to control; conditions: 25 min, condition cancer
[11] = target: Serine/threonine-protein kinase 24 (Homo sapiens, UniProt Q9Y6E0); test: Inhibition of MST3 in human HeLa cells lysate at 10 uM pre incubated for 15 mins followed by ATP acyl phosphate probe addition and measured after 10 mins by LC-MS/MS analysis relative to control; format: subcellular; conditions: time 25.0 min
[12] = target: T3, Scaffold protein ILK (Homo sapiens) (UniProt Q13418); test: Inhibition of ILK in human HeLa cells lysate at 10 uM pre incubated for 15 mins followed by ATP acyl phosphate probe addition and measured after 10 mins by LC-MS/MS analysis relative to control; format: subcellular; conditions: time 25.0 min
T3 sequence (whole entry): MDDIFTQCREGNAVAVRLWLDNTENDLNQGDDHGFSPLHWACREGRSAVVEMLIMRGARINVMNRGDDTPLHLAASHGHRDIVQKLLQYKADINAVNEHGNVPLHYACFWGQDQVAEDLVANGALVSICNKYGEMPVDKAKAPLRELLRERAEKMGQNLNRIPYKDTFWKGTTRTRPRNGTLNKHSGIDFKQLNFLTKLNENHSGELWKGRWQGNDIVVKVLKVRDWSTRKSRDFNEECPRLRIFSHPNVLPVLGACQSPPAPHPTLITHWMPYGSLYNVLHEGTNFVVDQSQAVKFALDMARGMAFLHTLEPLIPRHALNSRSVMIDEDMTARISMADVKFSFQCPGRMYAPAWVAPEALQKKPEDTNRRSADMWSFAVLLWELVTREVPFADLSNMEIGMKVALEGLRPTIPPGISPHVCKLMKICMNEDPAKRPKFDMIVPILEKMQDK

[13] = Inhibition of SRC/FYN/YES in human HeLa cells lysate at 10 uM pre incubated for 15 mins followed by ATP acyl phosphate probe addition and measured after 10 mins by LC-MS/MS analysis relative to control; conditions: 25 min, condition cancer
[14] = target: Cyclin-dependent kinase 11B (Homo sapiens, UniProt P21127); test: Inhibition of PITSLRE in human HeLa cells lysate at 2 uM pre incubated for 15 mins followed by ATP acyl phosphate probe addition and measured after 10 mins by LC-MS/MS analysis relative to control; format: subcellular; conditions: time 25.0 min

Chain of Phosphatidylinositol 3-kinase catalytic subunit type 3 (Q8NEB9 whole entry): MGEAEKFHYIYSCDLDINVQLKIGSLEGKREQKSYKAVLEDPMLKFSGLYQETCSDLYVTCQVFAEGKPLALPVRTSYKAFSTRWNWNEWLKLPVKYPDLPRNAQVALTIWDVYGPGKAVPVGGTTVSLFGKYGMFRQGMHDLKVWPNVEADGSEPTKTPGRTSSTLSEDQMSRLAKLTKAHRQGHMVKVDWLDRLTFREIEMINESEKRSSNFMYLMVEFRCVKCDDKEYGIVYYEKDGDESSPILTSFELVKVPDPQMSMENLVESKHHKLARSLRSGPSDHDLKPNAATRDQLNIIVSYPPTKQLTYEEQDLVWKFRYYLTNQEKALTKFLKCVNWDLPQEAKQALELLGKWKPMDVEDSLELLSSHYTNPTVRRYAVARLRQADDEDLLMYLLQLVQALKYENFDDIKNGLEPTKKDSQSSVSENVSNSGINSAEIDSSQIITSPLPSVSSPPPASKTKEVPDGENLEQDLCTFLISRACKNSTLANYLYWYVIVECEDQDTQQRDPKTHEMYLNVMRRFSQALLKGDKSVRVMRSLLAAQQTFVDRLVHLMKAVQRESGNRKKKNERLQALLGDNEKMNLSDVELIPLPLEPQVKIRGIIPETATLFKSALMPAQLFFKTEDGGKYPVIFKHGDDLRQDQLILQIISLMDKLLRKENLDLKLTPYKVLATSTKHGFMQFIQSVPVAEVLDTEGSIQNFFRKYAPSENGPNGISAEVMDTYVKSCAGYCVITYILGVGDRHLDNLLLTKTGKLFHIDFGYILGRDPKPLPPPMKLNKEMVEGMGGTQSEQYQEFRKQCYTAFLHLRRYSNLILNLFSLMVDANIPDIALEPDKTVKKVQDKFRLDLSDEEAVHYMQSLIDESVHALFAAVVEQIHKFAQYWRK
Chain of Tyrosine-protein kinase receptor UFO (Homo sapiens) (P30530 whole entry, the tested form may be a part): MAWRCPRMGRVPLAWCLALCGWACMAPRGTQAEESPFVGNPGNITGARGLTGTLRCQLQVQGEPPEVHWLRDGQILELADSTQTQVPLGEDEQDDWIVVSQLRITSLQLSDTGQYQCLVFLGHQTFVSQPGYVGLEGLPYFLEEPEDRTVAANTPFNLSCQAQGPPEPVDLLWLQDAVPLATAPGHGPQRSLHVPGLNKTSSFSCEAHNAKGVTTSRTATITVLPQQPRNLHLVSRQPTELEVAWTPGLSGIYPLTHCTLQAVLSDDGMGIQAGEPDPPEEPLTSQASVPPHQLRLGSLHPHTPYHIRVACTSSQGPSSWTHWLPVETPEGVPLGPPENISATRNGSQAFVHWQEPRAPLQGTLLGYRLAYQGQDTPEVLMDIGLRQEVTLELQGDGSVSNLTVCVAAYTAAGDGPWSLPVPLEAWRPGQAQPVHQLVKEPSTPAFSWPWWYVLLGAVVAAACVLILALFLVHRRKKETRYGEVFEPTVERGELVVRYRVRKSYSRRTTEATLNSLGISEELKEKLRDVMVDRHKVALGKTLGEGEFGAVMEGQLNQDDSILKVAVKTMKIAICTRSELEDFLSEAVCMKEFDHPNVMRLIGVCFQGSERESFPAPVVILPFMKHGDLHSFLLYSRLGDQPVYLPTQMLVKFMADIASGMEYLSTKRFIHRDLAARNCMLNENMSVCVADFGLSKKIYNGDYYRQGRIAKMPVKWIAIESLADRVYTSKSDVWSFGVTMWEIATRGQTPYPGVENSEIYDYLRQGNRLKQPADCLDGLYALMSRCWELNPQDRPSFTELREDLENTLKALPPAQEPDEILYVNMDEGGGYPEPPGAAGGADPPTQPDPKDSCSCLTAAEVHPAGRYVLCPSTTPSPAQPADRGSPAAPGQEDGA
Chain of Tyrosine-protein kinase Fyn (P06241 2-537 limits assumed): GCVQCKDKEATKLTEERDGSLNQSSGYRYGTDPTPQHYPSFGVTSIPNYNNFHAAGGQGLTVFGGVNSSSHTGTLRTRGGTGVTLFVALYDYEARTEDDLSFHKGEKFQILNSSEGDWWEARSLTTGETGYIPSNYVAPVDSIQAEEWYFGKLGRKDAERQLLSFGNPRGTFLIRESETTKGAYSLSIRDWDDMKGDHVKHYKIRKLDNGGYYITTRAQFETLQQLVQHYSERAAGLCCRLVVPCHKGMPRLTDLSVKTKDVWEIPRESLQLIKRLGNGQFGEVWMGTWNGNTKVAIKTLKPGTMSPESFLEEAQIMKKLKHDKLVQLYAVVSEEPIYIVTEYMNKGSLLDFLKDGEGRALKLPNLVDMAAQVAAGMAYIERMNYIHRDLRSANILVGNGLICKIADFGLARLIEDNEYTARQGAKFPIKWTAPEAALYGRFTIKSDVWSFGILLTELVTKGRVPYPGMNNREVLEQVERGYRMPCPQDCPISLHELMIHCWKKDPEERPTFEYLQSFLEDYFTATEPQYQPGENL
Chain of Phosphatidylinositol 5-phosphate 4-kinase type-2 beta (Homo sapiens) (P78356 whole entry): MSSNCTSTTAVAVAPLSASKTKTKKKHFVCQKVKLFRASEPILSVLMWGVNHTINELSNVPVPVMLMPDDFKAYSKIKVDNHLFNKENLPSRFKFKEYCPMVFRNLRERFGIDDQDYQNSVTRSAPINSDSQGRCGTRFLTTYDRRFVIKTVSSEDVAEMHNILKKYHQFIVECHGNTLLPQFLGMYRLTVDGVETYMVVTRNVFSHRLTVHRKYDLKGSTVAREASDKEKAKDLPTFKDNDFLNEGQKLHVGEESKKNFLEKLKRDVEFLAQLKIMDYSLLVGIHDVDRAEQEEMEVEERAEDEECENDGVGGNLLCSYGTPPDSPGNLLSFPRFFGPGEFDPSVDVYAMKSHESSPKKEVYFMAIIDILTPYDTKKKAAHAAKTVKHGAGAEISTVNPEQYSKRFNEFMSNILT
Chain of Phosphatidylinositol 4-kinase beta (Q9UBF8 whole entry): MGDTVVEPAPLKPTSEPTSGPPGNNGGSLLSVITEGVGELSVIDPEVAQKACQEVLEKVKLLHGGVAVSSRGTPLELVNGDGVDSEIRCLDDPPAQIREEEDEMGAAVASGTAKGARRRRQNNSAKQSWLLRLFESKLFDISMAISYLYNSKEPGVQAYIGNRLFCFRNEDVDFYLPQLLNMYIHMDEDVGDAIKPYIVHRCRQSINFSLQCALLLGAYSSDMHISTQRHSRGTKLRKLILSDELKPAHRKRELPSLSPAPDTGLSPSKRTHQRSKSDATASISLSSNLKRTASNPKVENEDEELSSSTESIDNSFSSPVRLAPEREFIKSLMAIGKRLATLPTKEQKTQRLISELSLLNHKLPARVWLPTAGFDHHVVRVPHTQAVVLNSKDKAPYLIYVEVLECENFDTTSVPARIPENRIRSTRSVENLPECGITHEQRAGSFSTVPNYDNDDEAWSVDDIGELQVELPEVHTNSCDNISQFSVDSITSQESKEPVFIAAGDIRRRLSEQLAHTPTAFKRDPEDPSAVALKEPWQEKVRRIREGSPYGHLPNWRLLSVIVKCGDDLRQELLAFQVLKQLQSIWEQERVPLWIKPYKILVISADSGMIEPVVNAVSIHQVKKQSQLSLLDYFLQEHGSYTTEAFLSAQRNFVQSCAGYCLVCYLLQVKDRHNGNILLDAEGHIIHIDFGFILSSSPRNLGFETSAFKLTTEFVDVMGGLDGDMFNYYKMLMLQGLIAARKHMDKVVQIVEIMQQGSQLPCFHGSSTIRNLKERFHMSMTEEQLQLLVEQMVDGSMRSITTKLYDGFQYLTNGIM
Chain of Serine/threonine-protein kinase 24 (Q9Y6E0 whole entry, looked up): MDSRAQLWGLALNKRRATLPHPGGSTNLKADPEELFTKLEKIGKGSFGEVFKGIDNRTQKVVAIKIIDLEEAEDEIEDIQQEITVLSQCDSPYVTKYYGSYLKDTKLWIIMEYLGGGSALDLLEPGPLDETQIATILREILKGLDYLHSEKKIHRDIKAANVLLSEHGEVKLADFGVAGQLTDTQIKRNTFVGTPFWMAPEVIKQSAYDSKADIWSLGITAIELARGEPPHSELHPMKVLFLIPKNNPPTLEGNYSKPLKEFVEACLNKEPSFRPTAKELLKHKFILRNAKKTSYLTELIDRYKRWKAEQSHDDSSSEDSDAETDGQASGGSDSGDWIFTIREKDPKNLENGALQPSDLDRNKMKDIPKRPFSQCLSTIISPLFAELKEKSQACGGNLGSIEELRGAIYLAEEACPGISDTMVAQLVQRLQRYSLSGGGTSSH
Chain of Calcium/calmodulin-dependent protein kinase type II subunit gamma (Q13555 whole entry): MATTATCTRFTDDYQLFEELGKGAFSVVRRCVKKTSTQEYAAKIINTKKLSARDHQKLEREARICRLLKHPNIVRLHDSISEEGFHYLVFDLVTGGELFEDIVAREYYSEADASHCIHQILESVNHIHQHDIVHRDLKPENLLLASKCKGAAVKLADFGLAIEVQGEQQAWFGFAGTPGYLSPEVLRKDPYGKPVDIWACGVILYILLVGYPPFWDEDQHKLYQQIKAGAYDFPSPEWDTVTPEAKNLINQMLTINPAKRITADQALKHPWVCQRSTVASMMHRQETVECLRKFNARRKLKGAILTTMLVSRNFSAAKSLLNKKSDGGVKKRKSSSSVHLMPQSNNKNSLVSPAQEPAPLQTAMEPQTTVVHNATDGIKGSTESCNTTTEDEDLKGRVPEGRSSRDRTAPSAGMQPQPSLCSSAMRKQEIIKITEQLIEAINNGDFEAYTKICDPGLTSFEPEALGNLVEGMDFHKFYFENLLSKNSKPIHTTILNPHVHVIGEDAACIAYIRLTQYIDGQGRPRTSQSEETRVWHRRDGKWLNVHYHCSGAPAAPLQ

CCOc1cc(N2CCC(O)CC2)ccc1Nc1ncc2c(n1)N(C)c1ccccc1C(=O)N2C
IC50 [1]: 34 µM | IC50 [2]: > 50 µM | inhibition [3]: -5.1% | inhibition [4]: 11.9% | inhibition [5]: 3.4% | inhibition [6]: 19.3% | inhibition [7]: 13.9% | inhibition [8]: 13.1% | inhibition [9]: 6.9% | inhibition at 10 µM [10]: -6.3% | inhibition [11]: -7.7% | inhibition [12]: 13.3% | inhibition at 10 µM [13]: -68.3% | inhibition [14]: 4.9%
